One series has as its system CT26 tumors. The experiment in a line: CT26 syngeneic colorectal cancer survival model. It is filed as in vivo, mice. To be noted: XL092 30 mg/kg orally once a day, anti-PD-1 10 mg/kg every 3–4 days i.p. In outline: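 CT26 syngeneic mice randomised at ~90 mm3. Treatment: oral test compound 30 mg/kg once daily for 34 days, with or without anti-PD-1 antibody (10 mg/kg i.p. every 3–4 days for 5 weeks, diluted in sterile PBS), or vehicle. Animals sacrificed at tumour volume 2,500 mm3; survival analysed by Kaplan–Meier.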

The next series has as its system NCI-H441 tumors. In words: NCI-H441 xenograft tumor growth. To be noted: 21 days, oral. It is filed as in vivo, mice. In outline: (§1)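 Human tumour cells inoculated into the rear flank. Mice randomised at mean volumes of ~200 mm3 (Hs 746T), ~120 mm3 (MDA-MB-231), ~100 mm3 (NCI-H441) or ~90 mm3 (SNU-5). Oral gavage once daily with test compound or vehicle. Tumour volume and body weight measured at least twice weekly. […], using mean volumes at extraction and dosing start.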

Another series deals with VEGFR2 (Mus musculus, UniProt P35918). It is filed as in vivo, mice. Conditions: lung. In a few lines:
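Hs 746T tumour-bearing mice received single oral doses (30 or 100 mg/kg; n = 5 pooled) or vehicle (n = 6 pooled). Then hVEGF (10 μg i.v.) 3.5 h later, 30 min before sacrifice. Lung homogenate immunoprecipitated overnight with anti-VEGFR2 on Protein A magnetic beads; Western for phospho- and total VEGFR2, infrared imaging. 100 mg/kg group also sampled every 12 h to 48 h.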

The subject of series [1] is human xenograft murine models. In words: Murine xenograft models overall. It counts as in vivo, mice. To be noted: after 14 days of daily 10 mg/kg treatments. In outline:
as §1

The next series concerns MDA-MB-231 tumors. The experiment in a line: MDA-MB-231 xenograft tumor growth. It is filed as in vivo, mice. To be noted: 14 days, oral. In outline: as §1
Another series concerns HUVEC cells. In words: Cellular proliferation, BrdU incorporation ELISA. It is filed as cell-based. To be noted: Homo sapiens, 48 h, read-out: Proliferation IC50. In outline: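 HUVEC seeded at 1,500 cells/well in triplicate in VEGF-containing endothelial growth medium, overnight at 37°C, 5% CO2. Serial dilutions added for 48 h. BrdU labelling 2 h at 37°C, FixDenat 30 min at RT, anti-BrdU-POD 90 min at RT, washes, then chemiluminescent substrate read.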

A further series relates to peripheral leukocytes. In words: Peripheral immunocytes by flow cytometry in MC38 tumor-bearing mice. It counts as in vivo. To be noted: 7 days, XL092 30 mg/kg. In outline:
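Female C57BL/6 mice (5–6 weeks) inoculated s.c. with 1 × 10^6 MC38 cells, randomised at ~200 mm3. […] single-cell suspensions surface-stained with a lineage panel plus fixable viability dye. Medians compared by Mann–Whitney U.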

For series [2] the following is noted: humans; preliminary phase I data (NCT03845166); cited from earlier work.
The next series has as its target T1, AXL (Homo sapiens, UniProt P30530).
T1 sequence (P30530 26-894): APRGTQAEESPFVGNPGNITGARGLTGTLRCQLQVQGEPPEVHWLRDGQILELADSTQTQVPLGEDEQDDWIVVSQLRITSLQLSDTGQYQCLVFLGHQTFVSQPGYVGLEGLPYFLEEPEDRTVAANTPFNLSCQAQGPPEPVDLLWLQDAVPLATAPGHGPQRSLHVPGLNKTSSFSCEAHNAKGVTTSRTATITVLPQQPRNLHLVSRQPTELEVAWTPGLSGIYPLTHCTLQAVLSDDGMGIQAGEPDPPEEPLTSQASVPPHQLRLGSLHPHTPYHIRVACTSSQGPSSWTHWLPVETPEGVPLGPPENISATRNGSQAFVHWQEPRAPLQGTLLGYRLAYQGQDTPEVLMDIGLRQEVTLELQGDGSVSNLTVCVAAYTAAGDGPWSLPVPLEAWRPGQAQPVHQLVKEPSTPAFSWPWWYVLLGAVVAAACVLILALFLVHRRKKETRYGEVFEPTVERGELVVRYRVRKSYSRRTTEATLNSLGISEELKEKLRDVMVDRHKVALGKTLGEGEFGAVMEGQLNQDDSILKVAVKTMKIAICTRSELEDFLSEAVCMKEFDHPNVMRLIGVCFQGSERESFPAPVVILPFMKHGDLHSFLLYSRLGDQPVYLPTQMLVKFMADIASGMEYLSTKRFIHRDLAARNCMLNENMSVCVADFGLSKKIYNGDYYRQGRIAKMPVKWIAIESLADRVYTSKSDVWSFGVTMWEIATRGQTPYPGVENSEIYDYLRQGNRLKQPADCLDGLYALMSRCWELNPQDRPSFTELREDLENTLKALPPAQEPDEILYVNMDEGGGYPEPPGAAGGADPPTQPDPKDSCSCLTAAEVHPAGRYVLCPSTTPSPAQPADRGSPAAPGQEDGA
In words: AXL phosphorylation in Hs 746T tumors in vivo. Set-up: species or system mice. In outline: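 Hs 746T xenograft mice received single oral doses (30 or 100 mg/kg) or vehicle, n = 6/group. […] Tumour pAXL/AXL ratio reported as mean ± SEM, Mann–Whitney U test. Duration study: 100 mg/kg group sampled every 12 h up to 48 h.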

The next series concerns SNU-5 cells. The experiment in a line: Cellular proliferation, BrdU incorporation ELISA. It counts as cell-based. Conditions: Homo sapiens, SNU-5, 48 h, read-out: Proliferation IC50. In outline:
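SNU-5 seeded at 7,500 cells/well in triplicate in IMDM + 10% FBS + 1% penicillin-streptomycin, overnight at 37°C, 5% CO2. Serial dilutions added for 48 h. BrdU labelling 2 h at 37°C. Plates spun 300 × g, 10 min before medium removal. FixDenat 30 min at RT, anti-BrdU-POD 90 min at RT, washes, chemiluminescent read.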

For series [3], the target named is MET (Homo sapiens, UniProt P08581, DEL964-1010). In words: Inhibition of receptor phosphorylation, ELISA, Hs 746T cells. It counts as cell-based.
The target in series [4] is MET (Homo sapiens, UniProt P08581). The experiment in a line: Inhibition of receptor phosphorylation, ELISA, PC-3 cells/HGF. It counts as cell-based.
The conditions of series [5]: rats; cited from earlier work.
Setting [6] is: Hs 746T model, single dose of 100 mg/kg.

Read-outs that look alike come from different tables or passages of the source.

Sequence of VEGFR2 (P35918 20-1345): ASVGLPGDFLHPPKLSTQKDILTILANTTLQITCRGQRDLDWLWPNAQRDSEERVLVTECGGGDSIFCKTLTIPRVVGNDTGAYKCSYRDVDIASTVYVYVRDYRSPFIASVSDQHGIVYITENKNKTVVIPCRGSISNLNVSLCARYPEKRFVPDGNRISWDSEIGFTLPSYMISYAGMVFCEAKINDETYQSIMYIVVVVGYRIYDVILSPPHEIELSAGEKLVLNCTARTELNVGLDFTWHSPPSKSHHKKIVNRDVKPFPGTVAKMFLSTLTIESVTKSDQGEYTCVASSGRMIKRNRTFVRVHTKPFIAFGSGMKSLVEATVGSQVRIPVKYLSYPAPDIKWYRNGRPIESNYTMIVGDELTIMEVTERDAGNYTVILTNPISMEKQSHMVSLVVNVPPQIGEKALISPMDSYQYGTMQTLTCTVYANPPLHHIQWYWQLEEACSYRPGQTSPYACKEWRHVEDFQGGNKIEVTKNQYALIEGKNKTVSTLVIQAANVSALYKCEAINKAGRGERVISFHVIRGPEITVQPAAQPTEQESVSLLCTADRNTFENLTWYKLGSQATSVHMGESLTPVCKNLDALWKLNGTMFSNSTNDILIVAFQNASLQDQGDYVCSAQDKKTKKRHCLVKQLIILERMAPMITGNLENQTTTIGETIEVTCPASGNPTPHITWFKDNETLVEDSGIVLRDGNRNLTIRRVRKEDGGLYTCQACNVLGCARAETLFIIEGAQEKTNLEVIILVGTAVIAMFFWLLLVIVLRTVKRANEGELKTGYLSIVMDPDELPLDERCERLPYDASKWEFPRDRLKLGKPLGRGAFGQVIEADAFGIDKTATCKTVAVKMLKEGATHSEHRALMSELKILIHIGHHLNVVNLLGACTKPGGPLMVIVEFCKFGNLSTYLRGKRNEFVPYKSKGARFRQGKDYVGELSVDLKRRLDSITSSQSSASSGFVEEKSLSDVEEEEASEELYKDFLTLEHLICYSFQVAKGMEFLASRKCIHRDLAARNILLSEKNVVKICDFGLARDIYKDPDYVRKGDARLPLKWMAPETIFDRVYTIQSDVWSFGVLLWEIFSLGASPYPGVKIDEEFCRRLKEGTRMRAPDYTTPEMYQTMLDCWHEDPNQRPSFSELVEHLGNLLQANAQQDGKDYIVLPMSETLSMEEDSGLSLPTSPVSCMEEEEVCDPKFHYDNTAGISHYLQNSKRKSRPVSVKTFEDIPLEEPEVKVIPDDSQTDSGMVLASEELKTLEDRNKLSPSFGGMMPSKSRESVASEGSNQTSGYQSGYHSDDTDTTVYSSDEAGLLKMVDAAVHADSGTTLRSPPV

In the case of `CNC(=O)c1cc2c(Oc3ccc(NC(=O)C4(C(=O)Nc5ccc(F)cc5)CC4)cc3)ccnc2cc1OC` [XL092], the “survival to the end of the 34-day dosing regimen” value in the series on CT26 tumors came out at 20%. Moreover, the values for the Tumor growth inhibition in the series on NCI-H441 tumors (1 mg/kg/day), with MDA-MB-231 tumors (3 mg/kg/day) and in the series with MDA-MB-231 tumors (10 mg/kg/day) were 68.3%, 73.6% and 78.6%, respectively. Besides, the “Tumor regression (%)” value with NCI-H441 tumors (3 mg/kg/day) stood at 5.6%; with NCI-H441 tumors (10 mg/kg/day) it was 67.7%; in the series on NCI-H441 tumors (30 mg/kg/day), 72.1%; in the series with NCI-H441 tumors (60 mg/kg/day), 86.1%. For the same molecule, at VEGFR2 (setting [6]), the “duration of inhibition of VEGFR2 phosphorylation” value is recorded as “approximately 24 hours”. Also, the “pVEGFR2 Inhibition, %” value on VEGFR2 (Hs 746T tumor-bearing mice, 30 mg/kg single bolus, 4 hours after treatment) was “complete abolishment”. Also, the “TGI (summary over several models)” value in series [1] was ≥ 70%. For the same molecule, the IC50 in the series with HUVEC cells was found to be 10.4 nM; in the series on SNU-5 cells, 98.9 nM; against MET [3], 25.4 ± 1.32 nM; against MET [4], 11.9 ± 1.55 nM. Also, the “peripheral CD4+ T cells relative to vehicle” value in the series with peripheral leukocytes is reported as “significant increases”. Moreover, the “peripheral B cells relative to vehicle” value in the series on peripheral leukocytes (antibodies 5 mg/kg) is on record as “significant increases”. Besides, the “peripheral myeloid cells relative to vehicle” value in the series on peripheral leukocytes (antibodies 5 mg/kg) was “significant decreases”. Further, the half-life result in series [2] is recorded as “approximately 24 hours”; in [5], “approximately 7 hours”. Moreover, the “duration of inhibition of AXL phosphorylation” value at AXL (setting [6]) is given as “approximately 24 hours”. For the same molecule, the “tumor AXL phosphorylation relative to vehicle” value on AXL (Hs 746T xenograft, single oral doses 30 or 100 mg/kg, P < 0.01) was “significant decrease”.

The values are drawn from PMC9890135 (Molecular Cancer Therapeutics, 2022).
